In brackets after ≈: the same amount, converted by molar mass.
Assays:
HeLa = assay: Effective concentration required to inhibit by 50% the growth of HeLa S3 cells; type: functional, cell-based; details: Homo sapiens
Method in brief: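 HeLa S3 cultures were given compounds dissolved in water, at final concentrations of 0.005–5 μg/mL in the incubation medium. EC50 is the concentration that inhibited the increment of cellular protein by 50%, read from dose-response curves.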

L1210 = assay: Effective concentration required to inhibit by 50% the growth of L1210 cells; type: functional, cell-based; details: Mus musculus
Method in brief: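 Mouse L1210 leukemia cells were grown in RPMI 1640 with 5% fetal calf serum, penicillin and streptomycin at 37 °C in humidified air–5% CO2, and seeded at 5 × 10⁴ cells/mL. Compounds dissolved in 50% ethanol were added at four concentrations. EC50 is the concentration giving 50% growth inhibition after 48 h, measured by cell protein content.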

P338 [1] = assay: Survivor recorded on day 4 after day of first injection as a measure of drug toxicity(dose 6.25 mg/kg); 8/8; type: functional, Mus musculus
P338 [2] = assay: Ratio of medium survival time expressed as percent of untreated controls(dose 1.5 mg/kg); type: functional, Mus musculus
Method in brief: (§1)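 BDF1 mice inoculated ip on day 0 with 10^6 P388 lymphocytic leukemia cells. Drug given ip on days 1–5 following NCI protocols, at the dose stated. Eight mice per treatment group. Mean survival time was computed per group, and % T/C = (MST treated/MST control) × 100.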

P338 [3] = assay: Ratio of medium survival time expressed as percent of untreated controls(dose 12.5 mg/kg); type: functional, Mus musculus; method in brief: as §1
P338 [4] = assay: Ratio of medium survival time expressed as percent of untreated controls(dose 25 mg/kg); type: functional, Mus musculus; method in brief: as §1
P338 [5] = assay: Ratio of medium survival time expressed as percent of untreated controls(dose 3.12 mg/kg); type: functional, Mus musculus; method in brief: as §1
P338 [6] = assay: Ratio of medium survival time expressed as percent of untreated controls(dose 50 mg/kg); type: functional, Mus musculus; method in brief: as §1
P338 [7] = assay: Ratio of medium survival time expressed as percent of untreated controls(dose 6.25 mg/kg); type: functional, Mus musculus; method in brief: as §1
P338 [8] = assay: Survivor recorded on day 4 after day of first injection as a measure of drug toxicity(dose 1.5 mg/kg); 8/8; type: functional, Mus musculus
P338 [9] = assay: Survivor recorded on day 4 after day of first injection as a measure of drug toxicity(dose 12.5 mg/kg); 8/8; type: functional, Mus musculus
P338 [10] = assay: Survivor recorded on day 4 after day of first injection as a measure of drug toxicity(dose 25 mg/kg); 8/8; type: functional, Mus musculus
P338 [11] = assay: Survivor recorded on day 4 after day of first injection as a measure of drug toxicity(dose 3.12 mg/kg); 8/8; type: functional, Mus musculus
P338 [12] = assay: Survivor recorded on day 4 after day of first injection as a measure of drug toxicity(dose 50 mg/kg); 8/8; type: functional, Mus musculus
P338 [13] = assay: Survivor recorded on day 4 after day of first injection as a measure of drug toxicity(dose 6.25 mg/kg); 6/6; type: functional, Mus musculus
P338 [14] = assay: Survivor recorded on day 4 after day of first injection as a measure of drug toxicity(dose 12.5 mg/kg); 6/6; type: functional, Mus musculus
P338 [15] = assay: Survivor recorded on day 4 after day of first injection as a measure of drug toxicity(dose 25 mg/kg); 6/6; type: functional, Mus musculus
P338 [16] = assay: Survivor recorded on day 4 after day of first injection as a measure of drug toxicity(dose 3.12 mg/kg); 6/6; type: functional, Mus musculus
P338 [17] = assay: Ratio of medium survival time expressed as percent of untreated controls (dose 1.6 mg/kg); type: functional, Mus musculus; method in brief: as §1
P338 [18] = assay: Survivor recorded on day 4 after day of first injection as a measure of drug toxicity (dose 1.6 mg/kg); 8/8; type: functional, Mus musculus
P338 [19] = assay: Survivor recorded on day 4 after day of first injection as a measure of drug toxicity (dose 12.5 mg/kg); 8/8; type: functional, Mus musculus
P338 [20] = assay: Ratio of medium survival time expressed as percent of untreated controls (dose 25 mg/kg); Toxic; type: functional, organism-based; design: dose 25 mg/kg; details: Mus musculus, at 25 mg/kg
P338 [21] = assay: Ratio of medium survival time expressed as percent of untreated controls (dose 3.12 mg/kg); type: functional, Mus musculus; method in brief: as §1
P338 [22] = assay: Ratio of medium survival time expressed as percent of untreated controls (dose 6.25 mg/kg); type: functional, Mus musculus; method in brief: as §1
P338 [23] = assay: Ratio of medium survival time expressed as percent of untreated controls (dose 12.5 mg/kg); type: functional, Mus musculus; method in brief: as §1
P338 [24] = assay: Survivor recorded on day 4 after day of first injection as a measure of drug toxicity (dose 25 mg/kg); 6/8; type: functional, Mus musculus
P338 [25] = assay: Survivor recorded on day 4 after day of first injection as a measure of drug toxicity (dose 3.12 mg/kg); 8/8; type: functional, Mus musculus
P338 [26] = assay: Survivor recorded on day 4 after day of first injection as a measure of drug toxicity (dose 6.25 mg/kg); 8/8; type: functional, Mus musculus
P338 [27] = assay: Survivor recorded on day 4 after day of first injection as a measure of drug toxicity (dose 50 mg/kg); 0/8; type: functional, Mus musculus
P338 [28] = assay: Survivor recorded on day 4 after day of first injection as a measure of drug toxicity (dose 10 mg/kg); 8/8; type: functional, Mus musculus
P338 [29] = assay: Survivor recorded on day 4 after day of first injection as a measure of drug toxicity (dose 2.5 mg/kg); 8/8; type: functional, Mus musculus
P338 [30] = assay: Ratio of medium survival time expressed as percent of untreated controls (dose 20 mg/kg); type: functional, Mus musculus; method in brief: as §1
P338 [31] = assay: Ratio of medium survival time expressed as percent of untreated controls (dose 5 mg/kg); type: functional, Mus musculus; method in brief: as §1
P338 [32] = assay: Ratio of medium survival time expressed as percent of untreated controls(dose 1.25 mg/kg); type: functional, Mus musculus; method in brief: as §1
P338 [33] = assay: Ratio of medium survival time expressed as percent of untreated controls(dose 40 mg/kg); Toxic; type: functional, organism-based; design: dose 40 mg/kg; details: Mus musculus, at 40 mg/kg; method in brief: as §1
P338 [34] = assay: Ratio of medium survival time expressed as percent of untreated controls (dose 10 mg/kg); type: functional, Mus musculus; method in brief: as §1
P338 [35] = assay: Survivor recorded on day 4 after day of first injection as a measure of drug toxicity (dose 20 mg/kg); 8/8; type: functional, Mus musculus
P338 [36] = assay: Survivor recorded on day 4 after day of first injection as a measure of drug toxicity (dose 40 mg/kg); 8/8; type: functional, Mus musculus
P338 [37] = assay: Survivor recorded on day 4 after day of first injection as a measure of drug toxicity (dose 5 mg/kg); 8/8; type: functional, Mus musculus
P338 [38] = assay: Survivor recorded on day 4 after day of first injection as a measure of drug toxicity(dose 1.25 mg/kg); 8/8; type: functional, Mus musculus
P338 [39] = assay: Ratio of medium survival time expressed as percent of untreated controls (dose 2.5 mg/kg); type: functional, Mus musculus; method in brief: as §1

For `CNCC(=O)Nc1ccc(NC(=O)CNC)c2c1C(=O)c1ccccc1C2=O`, the EC50 (HeLa) was 0.14 µg/mL (≈ 0.368 µM), the EC50 (L1210) was 0.79 µg/mL (≈ 2.08 µM) and the Survival (P338 [1]) was 8. The T/C (P338 [2]) was 100%, the T/C (P338 [3]) was 100% and the T/C (P338 [4]) was 100%. For the same molecule, the T/C (P338 [5]) was 100%, the T/C (P338 [6]) was 111% and the T/C (P338 [7]) was 111%. The Survival (P338 [8]) was 8, the Survival (P338 [9]) was 8 and the Survival (P338 [10]) was 8. For the same molecule, the Survival (P338 [11]) was 8 and the Survival (P338 [12]) was 8.
With `O=C1c2c(O)ccc(O)c2C(=O)c2c(NCCNCCO)ccc(NCCNCCO)c21` [MITOXANTRONE] the EC50 (HeLa) was 0.55 µg/mL (≈ 1.24 µM) and the EC50 (L1210) was over 5 µg/mL.
Work on `O=C1c2ccccc2C(=O)c2c(NCCNCCO)ccc(NCCNCCO)c21` [AMETANTRONE] yielded an EC50 (HeLa) of 0.17 µg/mL (≈ 0.412 µM), an EC50 (L1210) of 1.77 µg/mL (≈ 4.29 µM) and a Survival (P338 [13]) of 6. The T/C (P338 [3]) was 300%, the T/C (P338 [4]) was 200% and the T/C (P338 [5]) was 190%. The T/C (P338 [7]) was 210%, the Survival (P338 [14]) was 6 and the Survival (P338 [15]) was 6. For the same molecule, the Survival (P338 [16]) was 6.
With `CN(C)CCC(=O)Nc1ccc(NC(=O)CCN(C)C)c2c1C(=O)c1ccccc1C2=O` the EC50 (HeLa) was 0.05 µg/mL (≈ 0.115 µM), the EC50 (L1210) was 0.36 µg/mL (≈ 0.825 µM) and the T/C (P338 [17]) was 91%. For the same molecule, the Survival (P338 [18]) was 8, the Survival (P338 [19]) was 8 and the T/C (P338 [20]) was “Toxic”. The T/C (P338 [21]) was 91%, the T/C (P338 [22]) was 100% and the T/C (P338 [23]) was 100%. It also gave a Survival (P338 [24]) of 6, a Survival (P338 [25]) of 8 and a Survival (P338 [26]) of 8. For the same molecule, the Survival (P338 [27]) was 0.
With `CN(C)CC(=O)Nc1ccc(NC(=O)CN(C)C)c2c1C(=O)c1ccccc1C2=O` the EC50 (HeLa) was 0.39 µg/mL (≈ 0.955 µM) and the EC50 (L1210) was 2.26 µg/mL (≈ 5.53 µM).
`CNCCC(=O)Nc1ccc(NC(=O)CCNC)c2c1C(=O)c1ccccc1C2=O` showed an EC50 (HeLa) of 0.08 µg/mL (≈ 0.196 µM), an EC50 (L1210) of 1.28 µg/mL (≈ 3.13 µM) and a Survival (P338 [28]) of 8. The Survival (P338 [29]) was 8, the T/C (P338 [30]) was 120% and the T/C (P338 [31]) was 130%. For the same molecule, the T/C (P338 [32]) was 110%, the T/C (P338 [33]) was “Toxic” and the T/C (P338 [34]) was 130%. It also gave a Survival (P338 [35]) of 8, a Survival (P338 [36]) of 8 and a Survival (P338 [37]) of 8. For the same molecule, the Survival (P338 [38]) was 8 and the T/C (P338 [39]) was 120%.
For `O=C(CNCCO)Nc1ccc(NC(=O)CNCCO)c2c1C(=O)c1ccccc1C2=O`, the EC50 (HeLa) was 1.41 µg/mL (≈ 3.2 µM) and the EC50 (L1210) was over 5 µg/mL.
